In brackets after ≈: the same amount, converted by molar mass.
What was measured:
[1] = system: Mycobacterium tuberculosis; test: Antimicrobial activity against Mycobacterium tuberculosis H37RvMA under GAST/Fe medium assessed as growth inhibition after 14 days by alamar blue assay; format: functional; details: 336 h
In short: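 Broth microdilution in GAST/Fe medium against fully virulent Mtb H37RvMa or its derived strains (cytochrome bd oxidase deletion ΔcydKO; qcrB Ala317Thr point mutant). Plates were incubated 14 days, growth was read by Alamar Blue, and MIC90 was taken as the potency value.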

[2] = Metabolic stability in rat liver microsomes assessed as residual compound at 0.1 uM after 30 mins by LC-MS/MS method in presence or absence of NADPH; format: ADME; details: read-out: Stability
[3] = Metabolic stability in human liver microsomes assessed as residual compound at 0.1 uM after 30 mins by LC-MS/MS method in presence or absence of NADPH; format: ADME; details: read-out: Stability
[4] = Metabolic stability in mouse liver microsomes assessed as residual compound at 0.1 uM after 30 mins by LC-MS/MS method in presence or absence of NADPH; format: ADME; details: read-out: Stability
[5] = Kinetic solubility in FaSSIF at pH 6.5 after 2 hours at 25 degC by shake flask method; format: physicochemical; details: read-out: Kinetic_solubility
Vero = test: Cytotoxicity against African green monkey Vero cells assessed as cell viability by MTT assay; format: cell-based; details: Chlorocebus sabaeus
In short: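 VERO kidney epithelial cells from African green monkey were exposed to compounds at concentrations up to 100 μM, and IC₅₀ was reported.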

Liver = test: Drug level in BALB/c mouse liver microsomes treated with 7-Amino-2-benzyl-4-methyl-6-(3-methyl-1,2,4-oxadiazol-5-yl)-1H-pyrrolo[3,4-c]pyridine-1,3(2H)-dione at 10 uM after 1 hr by LC-MS analysis; format: ADME
Plasma = test: Drug metabolism in C57/BL6 mouse plasma treated with 7-Amino-2-benzyl-4-methyl-6-(3-methyl-1,2,4-oxadiazol-5-yl)-1H-pyrrolo[3,4-c]pyridine-1,3(2H)-dione by LC-MS analysis; format: ADME, cell-free
[6] = system: Mycobacterium tuberculosis; test: Antimicrobial activity against GFP expressing recombinant Mycobacterium tuberculosis H37RvMA under GAST/Fe medium assessed as growth inhibition after 14 days by broth microdilution method; format: functional; details: 336 h
[7] = Octanol-phosphate buffer partition coefficient, log D of the compound at 100 uM at pH 7.4 after 3 hrs by shake flask method; format: physicochemical
Liver microsome [8] = test: Intrinsic clearance in rat liver microsomes assessed per mg of protein at 0.1 uM by LC-MS/MS method in presence or absence of NADPH; format: ADME
[9] = Half life in human plasma at 0.1 uM by LC-MS/MS method; format: ADME, cell-free
[10] = Metabolic stability in human liver S9 fractions assessed as residual compound at 0.1 uM after 40 mins by LC-MS/MS method in presence or absence of NADPH; format: ADME; details: read-out: Stability
Liver microsome [11] = test: Intrinsic clearance in human liver microsomes assessed per mg of protein at 0.1 uM by LC-MS/MS method in presence or absence of NADPH; format: ADME
[12] = Intrinsic clearance in mouse liver microsomes assessed per mg of protein at 0.1 uM by LC-MS/MS method in presence or absence of NADPH; format: ADME
[13] = system: Mycobacterium tuberculosis; test: Antimicrobial activity against GFP expressing recombinant Mycobacterium tuberculosis H37RvMA under 7H9 medium assessed as growth inhibition after 14 days by broth microdilution method; format: functional; details: 336 h
[14] = system: Mycobacterium tuberculosis; test: Antimicrobial activity against clinical isolates of Mycobacterium tuberculosis SAWC 3933 LCC under 7H9 medium assessed as growth inhibition after 14 days by alamar blue assay; format: functional; details: 336 h
[15] = system: Mycobacterium tuberculosis; test: Antimicrobial activity against clinical isolates of Mycobacterium tuberculosis SAWC 3906 Atyp-beijing under 7H9 medium assessed as growth inhibition after 14 days by alamar blue assay; format: functional; details: 336 h
[16] = system: Mycobacterium tuberculosis; test: Antimicrobial activity against clinical isolates of Mycobacterium tuberculosis SAWC 3385 Cas1/Delhi under 7H9 medium assessed as growth inhibition after 14 days by alamar blue assay; format: functional; details: 336 h
[17] = system: Mycobacterium tuberculosis; test: Antimicrobial activity against clinical isolates of Mycobacterium tuberculosis SAWC 2371 Haarlem under 7H9 medium assessed as growth inhibition after 14 days by alamar blue assay; format: functional; details: 336 h

Compound	MIC90 [1] [µM]	solubility kinetic at 2 h [5] [µM]	other results
CCCOC(=O)c1nc(C)c2c(c1N)C(=O)N(Cc1ccccc1)C2=O	< 0.156	< 5	remaining at 0.5 h, 0.1 µM [2]: 3.3%; remaining at 0.5 h, 0.1 µM [3]: 3.4%; remaining at 0.5 h, 0.1 µM [4]: 8.8%
Cc1noc(-c2nc(C)c3c(c2N)C(=O)N(Cc2ccc(C(F)(F)F)cc2)C3=O)n1	20 (≈ 8.35 µg/mL)	< 5	
Cc1nc(-c2nc(C(F)(F)F)no2)c(N)c2c1C(=O)N(Cc1ccccc1)C2=O	20 (≈ 8.07 µg/mL)	< 5	remaining at 0.5 h, 0.1 µM [2]: 83%; remaining at 0.5 h, 0.1 µM [3]: 100%; remaining at 0.5 h, 0.1 µM [4]: 20%; IC50 (Vero): > 100 µM
Cc1noc(-c2nc(C)c3c(c2N)C(=O)N(Cc2ccc(Cl)cn2)C3=O)n1	2.5 (≈ 0.962 µg/mL)	< 5	
Cc1nc(C(=O)N(C)C)c(N)c2c1C(=O)N(Cc1ccccc1)C2=O	> 160	172 (≈ 58.2 µg/mL)	remaining at 0.5 h, 0.1 µM [2]: 51%; remaining at 0.5 h, 0.1 µM [3]: 72%; remaining at 0.5 h, 0.1 µM [4]: 47%; IC50 (Vero): > 100 µM
Cc1noc(-c2nc(C)c3c(c2N)C(=O)N(Cc2ccccc2F)C3=O)n1	0.3 (≈ 0.11 µg/mL)	< 5	
Cc1noc(-c2nc(C)c3c(c2N)C(=O)N(CC2CCOCC2)C3=O)n1	20 (≈ 7.15 µg/mL)	5.7 (≈ 2.04 µg/mL)	
Cc1noc(-c2nc(C)c3c(c2N)C(=O)N(Cc2ccc(N4CCCC4=O)cc2)C3=O)n1	> 160	< 5	
Cc1noc(-c2nc(C)c3c(c2N)C(=O)N(Cc2ccc(OC(F)F)cc2)C3=O)n1	< 0.156	< 5	
Cc1noc(-c2nc(C)c3c(c2N)C(=O)N(Cc2ccc(CO)cc2)C3=O)n1	0.62 (≈ 0.235 µg/mL)	< 5	
Cc1noc(-c2nc(C)c3c(c2N)C(=O)N(Cc2ccc(Cl)cc2)C3=O)n1	0.62 (≈ 0.238 µg/mL)	< 5	
CO[C@H]1/C=C/O[C@@]2(C)Oc3c(C)c(O)c4c(O)c(c(/C=N/N5CCN(C)CC5)c(O)c4c3C2=O)NC(=O)/C(C)=C\C=C\[C@H](C)[C@H](O)[C@@H](C)[C@@H](O)[C@@H](C)[C@H](OC(C)=O)[C@@H]1C [RIFAMPIN]	0.009 (≈ 0.00741 µg/mL)		
COc1ccccc1CN1C(=O)c2c(C)nc(-c3nc(C)no3)c(N)c2C1=O	0.31 (≈ 0.118 µg/mL)	< 5	
Cc1nc(C(N)=O)c(N)c2c1C(=O)N(Cc1ccccc1)C2=O	> 160	< 5	Drug metabolism (Liver): metabolite_detected; Drug metabolism (Plasma): metabolite_detected
CNC(=O)c1nc(C)c2c(c1N)C(=O)N(Cc1ccccc1)C2=O	> 160	41 (≈ 13.3 µg/mL)	
Cc1noc(-c2nc(C)c3c(c2N)C(=O)N(Cc2ccc(S(C)(=O)=O)cc2)C3=O)n1	0.31 (≈ 0.133 µg/mL)	< 5	
Cc1noc(-c2nc(C)c3c(c2N)C(=O)N(Cc2cccc(C(F)(F)F)c2)C3=O)n1	< 0.156	< 5	
Cc1nc(C(=O)NC#N)c(N)c2c1C(=O)N(Cc1ccccc1)C2=O	> 160	185 (≈ 62 µg/mL)	Drug metabolism (Liver): metabolite_detected; remaining at 0.5 h, 0.1 µM [2]: 92%; remaining at 0.5 h, 0.1 µM [3]: 99%; remaining at 0.5 h, 0.1 µM [4]: 95%; Drug metabolism (Plasma): metabolite_detected
COC(=O)c1nc(C)c2c(c1N)C(O)N(Cc1ccccc1)C2=O (stereo unspecified)	2.5 (≈ 0.818 µg/mL)	200 (≈ 65.5 µg/mL)	remaining at 0.5 h, 0.1 µM [2]: 70%; remaining at 0.5 h, 0.1 µM [3]: 55%; remaining at 0.5 h, 0.1 µM [4]: 69%; IC50 (Vero): > 100 µM
Cc1noc(-c2nc(C)c3c(c2N)C(=O)N(Cc2ccc(-c4ccncc4)cc2)C3=O)n1	160 (≈ 68.2 µg/mL)	< 5	
CCOC(=O)c1ncc2c(c1N)C(=O)N(Cc1ccccc1)C2=O	20 (≈ 6.51 µg/mL)		
Cc1noc(-c2nc(C)c3c(c2N)C(=O)N(CC2CCNCC2)C3=O)n1	> 160	160 (≈ 57 µg/mL)	
Cc1nc(C(=O)NO)c(N)c2c1C(=O)N(Cc1ccccc1)C2=O	> 160		remaining at 0.5 h, 0.1 µM [2]: 46%; remaining at 0.5 h, 0.1 µM [3]: 80%; remaining at 0.5 h, 0.1 µM [4]: 58%

Compound	MIC90 [1] [µM]	solubility kinetic at 2 h [5] [µM]	other results
Cc1noc(-c2nc(C)c3c(c2N)C(=O)N(Cc2ccc(OC(F)(F)F)cc2)C3=O)n1	0.62 (≈ 0.269 µg/mL)	< 5	
CCOC(=O)c1nc(C)c2c(c1N)C(=O)N(c1ccccc1)C2=O	> 160	5 (≈ 1.63 µg/mL)	
Cc1noc(-c2nc(C)c3c(c2N)C(=O)N(Cc2ccc(SC(F)(F)F)cc2)C3=O)n1	1.2 (≈ 0.539 µg/mL)	< 5	
Cc1noc(-c2nc(C)c3c(c2N)C(=O)N(Cc2ccc(C#N)cc2)C3=O)n1	> 160	< 5	
Cc1noc(-c2nc(C)c3c(c2N)C(=O)N(Cc2ccccc2C(F)(F)F)C3=O)n1	> 160	< 5	
Cc1noc(-c2nc(C)c3c(c2N)C(=O)N(Cc2ccncc2)C3=O)n1	20 (≈ 7.01 µg/mL)	26.4 (≈ 9.25 µg/mL)	
Cc1noc(-c2nc(C)c3c(c2N)C(=O)N(Cc2ccc(-n4cccn4)cc2)C3=O)n1	40 (≈ 16.6 µg/mL)	< 5	
Cc1noc(-c2nc(C)c3c(c2N)C(=O)N(Cc2ccc(Oc4ccc(F)cc4)cc2)C3=O)n1	< 0.156	23.8 (≈ 10.9 µg/mL)	
Cc1noc(-c2nc(C)c3c(c2N)C(=O)N(Cc2ccc(F)cc2)C3=O)n1	0.31 (≈ 0.114 µg/mL)	< 5	
Cc1noc(-c2nc(C)c3c(c2N)C(=O)N(C(C)c2ccccc2)C3=O)n1 (stereo unspecified)	1.25 (≈ 0.454 µg/mL)	10.9 (≈ 3.96 µg/mL)	
Cc1noc(-c2nc(C)c3c(c2N)C(=O)N(Cc2cccc(F)c2)C3=O)n1	< 0.156	< 5	
COC(=O)c1nc(C)c2c(c1N)C(=O)N(Cc1ccccc1)C2=O	0.15 (≈ 0.0488 µg/mL)	7.4 (≈ 2.41 µg/mL)	
Cc1nc(C#N)c(N)c2c1C(=O)N(Cc1ccccc1)C2=O	> 160	< 5	remaining at 0.5 h, 0.1 µM [2]: 100%; remaining at 0.5 h, 0.1 µM [3]: 98%; remaining at 0.5 h, 0.1 µM [4]: 99%
Cc1noc(-c2nc(C)c3c(c2N)C(=O)N(Cc2cccc(OC(F)(F)F)c2)C3=O)n1	0.0637 (≈ 0.0276 µg/mL)	6.3 (≈ 2.73 µg/mL)	MIC90 [6]: 0.052 µM; logD at 3 h, 100 µM [7]: 3.64; CLint (Liver microsome [8]): 32.4 µL/min/mg; half-life at 0.1 µM [9]: > 360 min; remaining at 40 min, 0.1 µM [10]: 93%; CLint (Liver microsome [11]): 15.4 µL/min/mg; CLint [12]: 65.7 µL/min/mg; MIC90 [13]: > 20 µM; IC50 (Vero): > 100 µM
Cc1noc(-c2nc(C)c3c(c2N)C(=O)N(Cc2ccc(N(C)C)cc2)C3=O)n1	20 (≈ 7.85 µg/mL)	7.4 (≈ 2.9 µg/mL)	
Cc1noc(-c2nc(C)c3c(c2N)C(=O)N(Cc2ccc(C(N)=O)cc2)C3=O)n1	> 160	< 5	
Cc1noc(-c2nc(C)c3c(c2N)C(=O)N(Cc2ccccc2Cl)C3=O)n1	1.25 (≈ 0.48 µg/mL)	< 5	
COc1ccc(CN2C(=O)c3c(C)nc(-c4nc(C)no4)c(N)c3C2=O)cc1	< 0.156	< 5	
CCOC(=O)c1nc(C)c2c(c1N)C(=O)N(Cc1ccccc1)C2O (stereo unspecified)	0.144 (≈ 0.0492 µg/mL)	41.5 (≈ 14.2 µg/mL)	remaining at 0.5 h, 0.1 µM [2]: 81%; remaining at 0.5 h, 0.1 µM [3]: 99%; remaining at 0.5 h, 0.1 µM [4]: 89%; IC50 (Vero): > 100 µM
Cc1nc(C(=O)OC2CC2)c(N)c2c1C(=O)N(Cc1ccccc1)C2=O	1.25 (≈ 0.439 µg/mL)	202 (≈ 71 µg/mL)	remaining at 0.5 h, 0.1 µM [2]: 9.6%; remaining at 0.5 h, 0.1 µM [3]: 61%; remaining at 0.5 h, 0.1 µM [4]: 36%
Cc1nnc(-c2nc(C)c3c(c2N)C(=O)N(Cc2ccccc2)C3=O)o1	> 160	< 5	remaining at 0.5 h, 0.1 µM [2]: 50%; remaining at 0.5 h, 0.1 µM [3]: 63%; remaining at 0.5 h, 0.1 µM [4]: 57%; IC50 (Vero): > 100 µM
COc1cccc(CN2C(=O)c3c(C)nc(-c4nc(C)no4)c(N)c3C2=O)c1	< 0.156	< 5	MIC90 [14]: 0.15 µM (≈ 0.0569 µg/mL); MIC90 [15]: 0.075 µM (≈ 0.0285 µg/mL); MIC90 [16]: 0.075 µM (≈ 0.0285 µg/mL); MIC90 [17]: 0.3 µM (≈ 0.114 µg/mL)
Cc1noc(-c2nc(C)c3c(c2N)C(=O)N(Cc2ccc(Br)cc2)C3=O)n1	< 0.156	< 5	
